From ChEMBL document CHEMBL1144684, “Evaluation of a series of naphthamides as potent, orally active vascular endothelial growth factor receptor-2 tyrosine kinase inhibitors” (J Med Chem, 2008)
The source made the active and inactive calls. No cut-off for these calls is given here.

Assays:
Mus musculus [1] = assay: Cmax in mouse at 10 mg/kg, po; type: ADME, organism-based; parameters: dose 10 mg/kg, route oral; conditions: in vivo
How it was run: (§1)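 Compound given iv and po as single doses; vehicles: mouse iv PEG 400, po OraPlus; dog iv DMSO, po 1% Tween-80/2% HPMC/97% water; cynomolgus iv propylene glycol, po suspension.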

[2] = Tmax in mouse at 10 mg/kg, po; type: ADME, organism-based; parameters: dose 10 mg/kg, route oral; conditions: in vivo
How it was run: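 Oral suspension dosing; vehicles: mouse 10 mg/kg in OraPlus, dog 0.5 mg/kg in 1% Tween-80/2% HPMC/97% water, cynomolgus monkey 2 mg/kg.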

[3] = AUC (0 to 24 hrs) in mouse at 10 mg/kg, po; type: ADME, organism-based; parameters: time < 24 hr, dose 10 mg/kg, route oral; conditions: plasma; how it was run: as §1
[4] = Mean residence time in mouse at 2 mg/kg, iv; type: ADME, organism-based; parameters: dose 2 mg/kg, route intravenous; conditions: in vivo
How it was run: (§2)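 Intravenous dosing of male/unspecified animals per species; vehicles: mouse 2 mg/kg in Peg 400, dog 0.5 mg/kg in DMSO, cynomolgus monkey 0.5 mg/kg in propylene glycol. Parameters from plasma concentration–time data by noncompartmental analysis.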

[5] = Volume of distribution at steady state in mouse at 2 mg/kg, iv; type: ADME, organism-based; parameters: dose 2 mg/kg, route intravenous; conditions: in vivo, read-out: Vdss; how it was run: as §2
[6] = Protein binding in dog plasma; type: ADME, organism-based, Canis lupus familiaris; conditions: read-out: PPB (converted)
How it was run: (§3)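 Compound spiked into plasma at 5 µg/mL (12.9 µM) from a DMSO stock, incubated 37 °C 15 min, then ultracentrifuged 3 h at 37 °C. Supernatant below lipid layer measured by LC-MS (n = 6) against QC in plasma filtrate; % bound = 1 − (centrifuged concentration / mean QC) × 100.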

[7] = Half life in dog at 0.5 mg/kg, po; type: ADME, organism-based, Canis lupus familiaris; parameters: dose 0.5 mg/kg, route oral; conditions: in vivo; how it was run: as §1
[8] = Mean residence time in dog at 0.5 mg/kg, iv; type: ADME, organism-based, Canis lupus familiaris; parameters: dose 0.5 mg/kg, route intravenous; conditions: in vivo; how it was run: as §2
[9] = Protein binding in cynomolgus monkey plasma; type: ADME, cell-free, Macaca fascicularis; conditions: read-out: PPB (converted)
[10] = AUC (0 to 24 hrs) in cynomolgus monkey at 2 mg/kg, po; type: ADME, organism-based, Macaca fascicularis; parameters: time < 24 hr, dose 2 mg/kg, route oral; conditions: plasma; how it was run: as §1
[11] = Clearance in cynomolgus monkey at 0.5 mg/kg, iv; type: ADME, organism-based, Macaca fascicularis; parameters: dose 0.5 mg/kg, route intravenous; conditions: in vivo; how it was run: as §1
HT-29 [12] = assay: Antitumor activity in human HT29 cells xenografted CD1 nu/nu mouse assessed as inhibition of tumor growth at 3 mg/kg, po qd for 14 days; type: functional; conditions: HT-29, 336 h, read-out: TGI
How it was run: (§4)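 Female CD-1 nu/nu mice, 4–8 weeks, implanted sc in hind flank with 1 × 10^7 HT29 (DMEM high glucose, 5% FBS) or Calu-6 (RPMI 1640, 10% FBS) cells; treatment began at 13–14 days (~300 mm3). Methanesulfonate salt given po qd in OraPlus for 14 days; caliper volumes twice weekly; n = 10/group; RMANOVA with Scheffé test.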

HT-29 [13] = assay: Antitumor activity in human HT29 cell xenografted CD1 nu/nu mouse assessed as inhibition of tumor growth at 30 mg/kg, po qd for 14 days; type: functional; conditions: HT-29, 336 h, read-out: TGI; how it was run: as §4
Mus musculus [14] = assay: Cmax in human HT29 cell xenografted CD1 nu/nu mouse at 10 mg/kg, po qd; type: ADME, organism-based, HT-29; parameters: dose 10 mg/kg, route oral; conditions: in vivo
[15] = AUC (0 to 24 hrs) in human HT29 cell xenografted CD1 nu/nu mouse at 10 mg/kg, po qd; type: ADME, organism-based, HT-29; parameters: time < 24 hr, dose 10 mg/kg, route oral; conditions: in vivo
[16] = Protein binding in mouse plasma; type: ADME, cell-free; conditions: read-out: PPB (converted); how it was run: as §3
[17] = Half life in Sprague-Dawley rat at 0.5 mg/kg, iv; type: ADME, organism-based; parameters: dose 0.5 mg/kg, route intravenous; conditions: in vivo
How it was run: (§5)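 Male Sprague–Dawley rats dosed iv via femoral vein as DMSO solution (1 or 0.5 mg/kg) or po by gavage as OraPlus suspension (pH 2.0–2.2 with methanesulfonic acid; 10 or 2 mg/kg). Serial jugular blood over 12–24 h; plasma acetonitrile precipitation, LC-MS/MS (MRM) with internal standard; noncompartmental parameters.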

[18] = Cmax in Sprague-Dawley rat at 2 mg/kg, po; type: ADME, organism-based; parameters: dose 2 mg/kg, route oral; conditions: in vivo; how it was run: as §5
[19] = Tmax in Sprague-Dawley rat at 2 mg/kg, po; type: ADME, organism-based; parameters: dose 2 mg/kg, route oral; conditions: in vivo
How it was run: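 Male Sprague–Dawley rats dosed iv at 0.5 mg/kg as DMSO solution or po at 2 mg/kg as suspension in 100% OraPlus. Serial jugular blood, plasma LC-MS/MS quantitation, noncompartmental analysis.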

[20] = Aqueous solubility in 0.01 N Hcl; type: physicochemical
[21] = target: Platelet-derived growth factor receptor alpha (Homo sapiens) (UniProt P16234); assay: Inhibition of PDGFRalpha
[22] = target: Mast/stem cell growth factor receptor Kit (Homo sapiens) (UniProt P10721); assay: Inhibition of c-Kit
[23] = target: Macrophage colony-stimulating factor 1 receptor (Homo sapiens) (UniProt P07333); assay: Inhibition of c-fms
[24] = target: Receptor-type tyrosine-protein kinase FLT3 (Homo sapiens) (UniProt P36888); assay: Inhibition of Flt3
Liver microsomes = assay: Metabolic stability assessed as covalent binding in absence of NADPH in human liver microsomes at 10 uM after 1 hr; type: ADME, Microsome
How it was run: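 14C-labelled compound at 10 µM with human or rat liver microsomes (1 mg/mL) in 0.1 M potassium phosphate pH 7.4, with or without 1 mM NADPH and 1 mM glutathione, 60 min; quenched with ice-cold acetonitrile. Pellet washed with 80% methanol and ethanol/ether, solubilized, protein by BCA, radioactivity by scintillation counting.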

[25] = target: Tyrosine-protein kinase Lck (Homo sapiens, UniProt P06239); assay: Inhibition of Lck
Aurora kinase A = target: T1, Aurora kinase A (Homo sapiens, UniProt O14965); assay: Inhibition of Aurora A
T1 sequence (O14965 whole entry): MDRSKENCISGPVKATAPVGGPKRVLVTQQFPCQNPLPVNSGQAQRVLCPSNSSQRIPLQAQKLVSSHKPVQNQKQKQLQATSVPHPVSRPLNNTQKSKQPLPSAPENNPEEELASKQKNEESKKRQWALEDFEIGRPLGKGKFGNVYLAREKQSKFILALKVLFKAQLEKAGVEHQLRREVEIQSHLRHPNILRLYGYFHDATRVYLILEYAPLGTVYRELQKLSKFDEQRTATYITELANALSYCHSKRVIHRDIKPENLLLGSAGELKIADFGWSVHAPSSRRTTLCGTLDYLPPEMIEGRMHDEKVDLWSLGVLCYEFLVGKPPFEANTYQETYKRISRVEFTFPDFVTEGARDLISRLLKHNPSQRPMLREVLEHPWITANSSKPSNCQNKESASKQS

HUVEC = assay: Inhibition of VEGF-induced proliferation of HUVEC; type: functional, cell-based; conditions: Homo sapiens
[26] = target: Tyrosine-protein kinase ABL1 (Homo sapiens, UniProt P00519)
[27] = target: Vascular endothelial growth factor receptor 2 (Homo sapiens, UniProt P35968)
Calu-6 (Homo sapiens) [28] = assay: Antitumor activity in human Calu6 cell xenografted CD1 nu/nu mouse assessed as inhibition of tumor growth at 6 mg/kg, po qd for 14 days; conditions: Calu-6, po, 336 h, read-out: TGI
Calu-6 (Homo sapiens) [29] = assay: Antitumor activity in human Calu6 cell xenografted CD1 nu/nu mouse assessed as inhibition of tumor growth at 20 mg/kg, po qd for 14 days; conditions: Calu-6, po, 336 h, read-out: TGI

Sequence of Tyrosine-protein kinase ABL1 (P00519 whole entry): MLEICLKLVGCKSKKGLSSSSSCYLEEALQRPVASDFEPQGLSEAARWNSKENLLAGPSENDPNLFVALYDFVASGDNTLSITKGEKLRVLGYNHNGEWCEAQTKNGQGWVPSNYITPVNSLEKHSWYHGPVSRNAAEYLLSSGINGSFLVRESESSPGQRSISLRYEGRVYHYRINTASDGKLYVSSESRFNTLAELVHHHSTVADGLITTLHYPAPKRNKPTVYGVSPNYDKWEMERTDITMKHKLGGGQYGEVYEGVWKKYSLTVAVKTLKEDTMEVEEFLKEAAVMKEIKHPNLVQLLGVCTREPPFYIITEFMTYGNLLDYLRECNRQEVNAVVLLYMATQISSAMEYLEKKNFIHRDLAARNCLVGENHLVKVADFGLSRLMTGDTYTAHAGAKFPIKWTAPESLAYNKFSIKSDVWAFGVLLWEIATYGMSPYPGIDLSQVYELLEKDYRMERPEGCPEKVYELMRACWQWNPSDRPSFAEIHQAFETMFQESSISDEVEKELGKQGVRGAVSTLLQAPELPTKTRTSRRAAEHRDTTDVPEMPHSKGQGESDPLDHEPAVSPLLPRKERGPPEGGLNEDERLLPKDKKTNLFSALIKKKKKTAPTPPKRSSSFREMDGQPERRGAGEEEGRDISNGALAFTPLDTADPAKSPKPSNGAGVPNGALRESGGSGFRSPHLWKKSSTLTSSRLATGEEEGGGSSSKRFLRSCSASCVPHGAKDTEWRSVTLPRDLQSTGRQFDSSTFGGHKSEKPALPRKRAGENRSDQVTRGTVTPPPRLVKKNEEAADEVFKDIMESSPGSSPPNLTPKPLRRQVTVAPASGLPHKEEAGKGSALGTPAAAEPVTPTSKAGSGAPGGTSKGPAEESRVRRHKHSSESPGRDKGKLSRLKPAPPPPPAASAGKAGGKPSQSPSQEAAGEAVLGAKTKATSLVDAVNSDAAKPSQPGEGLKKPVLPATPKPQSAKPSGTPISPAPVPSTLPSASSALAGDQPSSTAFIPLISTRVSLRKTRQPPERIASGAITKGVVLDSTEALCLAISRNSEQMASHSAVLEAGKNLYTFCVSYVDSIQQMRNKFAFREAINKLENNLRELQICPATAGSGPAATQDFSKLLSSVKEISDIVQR
Sequence of Platelet-derived growth factor receptor alpha (Homo sapiens) (P16234 whole entry): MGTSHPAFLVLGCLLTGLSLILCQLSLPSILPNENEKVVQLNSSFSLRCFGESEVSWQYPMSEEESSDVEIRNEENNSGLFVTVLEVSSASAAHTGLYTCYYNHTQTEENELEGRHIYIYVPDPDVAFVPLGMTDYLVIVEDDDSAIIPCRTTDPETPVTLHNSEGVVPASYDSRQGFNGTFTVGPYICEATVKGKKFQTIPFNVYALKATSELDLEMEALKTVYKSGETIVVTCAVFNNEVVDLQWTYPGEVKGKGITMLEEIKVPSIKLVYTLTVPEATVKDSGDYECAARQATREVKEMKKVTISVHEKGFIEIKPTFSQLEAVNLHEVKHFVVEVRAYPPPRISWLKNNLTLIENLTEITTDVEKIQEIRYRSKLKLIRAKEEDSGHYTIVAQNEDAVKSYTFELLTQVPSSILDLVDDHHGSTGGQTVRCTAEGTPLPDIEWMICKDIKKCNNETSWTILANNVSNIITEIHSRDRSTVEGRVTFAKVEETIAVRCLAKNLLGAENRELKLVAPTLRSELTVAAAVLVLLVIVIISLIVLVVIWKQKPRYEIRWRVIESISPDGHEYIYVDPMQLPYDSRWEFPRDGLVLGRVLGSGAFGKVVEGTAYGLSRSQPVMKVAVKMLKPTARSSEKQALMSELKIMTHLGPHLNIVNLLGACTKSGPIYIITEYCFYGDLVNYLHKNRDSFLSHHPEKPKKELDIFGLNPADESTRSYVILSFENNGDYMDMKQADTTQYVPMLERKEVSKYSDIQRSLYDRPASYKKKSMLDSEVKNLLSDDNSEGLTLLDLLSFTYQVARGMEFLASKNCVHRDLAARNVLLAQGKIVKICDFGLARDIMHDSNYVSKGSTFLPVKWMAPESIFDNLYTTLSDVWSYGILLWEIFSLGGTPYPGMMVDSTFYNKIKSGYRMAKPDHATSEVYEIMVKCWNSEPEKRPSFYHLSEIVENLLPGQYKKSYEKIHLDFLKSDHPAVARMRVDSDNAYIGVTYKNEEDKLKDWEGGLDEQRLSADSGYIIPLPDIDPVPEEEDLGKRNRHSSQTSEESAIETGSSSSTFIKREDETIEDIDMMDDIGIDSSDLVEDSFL
Sequence of Tyrosine-protein kinase Lck (P06239 whole entry): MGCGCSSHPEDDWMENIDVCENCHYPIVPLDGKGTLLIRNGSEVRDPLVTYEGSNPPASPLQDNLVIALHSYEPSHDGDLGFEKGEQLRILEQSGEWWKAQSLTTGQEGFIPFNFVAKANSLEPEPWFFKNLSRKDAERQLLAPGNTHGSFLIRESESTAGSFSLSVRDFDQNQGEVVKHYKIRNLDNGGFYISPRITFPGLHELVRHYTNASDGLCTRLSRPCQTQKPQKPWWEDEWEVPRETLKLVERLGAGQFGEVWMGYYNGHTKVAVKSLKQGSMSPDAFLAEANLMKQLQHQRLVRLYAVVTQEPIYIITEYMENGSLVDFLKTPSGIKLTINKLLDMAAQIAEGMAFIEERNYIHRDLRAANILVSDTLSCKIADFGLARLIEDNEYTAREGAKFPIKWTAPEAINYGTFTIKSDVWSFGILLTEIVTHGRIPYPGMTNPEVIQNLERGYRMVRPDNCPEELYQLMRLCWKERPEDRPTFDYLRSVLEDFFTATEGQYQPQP
Sequence of Macrophage colony-stimulating factor 1 receptor (Homo sapiens) (P07333 whole entry): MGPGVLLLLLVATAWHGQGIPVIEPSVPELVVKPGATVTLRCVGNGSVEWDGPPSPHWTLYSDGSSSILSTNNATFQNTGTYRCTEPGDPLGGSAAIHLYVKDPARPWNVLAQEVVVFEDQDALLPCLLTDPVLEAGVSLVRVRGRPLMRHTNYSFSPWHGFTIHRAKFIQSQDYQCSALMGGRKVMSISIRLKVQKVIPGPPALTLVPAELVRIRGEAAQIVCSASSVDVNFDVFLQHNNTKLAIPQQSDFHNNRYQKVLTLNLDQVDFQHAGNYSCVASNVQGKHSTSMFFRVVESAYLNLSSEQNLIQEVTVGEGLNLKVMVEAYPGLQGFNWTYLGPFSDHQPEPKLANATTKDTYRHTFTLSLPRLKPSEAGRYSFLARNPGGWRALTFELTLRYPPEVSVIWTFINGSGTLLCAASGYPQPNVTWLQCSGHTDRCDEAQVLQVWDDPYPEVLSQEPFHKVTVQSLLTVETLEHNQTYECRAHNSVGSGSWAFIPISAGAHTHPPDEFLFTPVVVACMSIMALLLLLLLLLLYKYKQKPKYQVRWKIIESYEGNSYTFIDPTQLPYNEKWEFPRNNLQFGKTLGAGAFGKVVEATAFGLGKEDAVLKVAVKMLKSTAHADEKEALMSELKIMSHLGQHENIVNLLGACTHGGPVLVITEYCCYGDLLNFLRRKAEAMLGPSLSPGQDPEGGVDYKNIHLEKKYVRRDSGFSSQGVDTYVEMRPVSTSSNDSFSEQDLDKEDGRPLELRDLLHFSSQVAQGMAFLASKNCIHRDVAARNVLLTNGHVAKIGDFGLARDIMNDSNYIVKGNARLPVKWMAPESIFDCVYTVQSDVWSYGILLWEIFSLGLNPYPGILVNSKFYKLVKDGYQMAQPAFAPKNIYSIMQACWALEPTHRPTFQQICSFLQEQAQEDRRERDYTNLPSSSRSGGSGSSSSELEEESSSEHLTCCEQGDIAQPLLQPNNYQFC
Sequence of Receptor-type tyrosine-protein kinase FLT3 (Homo sapiens) (P36888 whole entry): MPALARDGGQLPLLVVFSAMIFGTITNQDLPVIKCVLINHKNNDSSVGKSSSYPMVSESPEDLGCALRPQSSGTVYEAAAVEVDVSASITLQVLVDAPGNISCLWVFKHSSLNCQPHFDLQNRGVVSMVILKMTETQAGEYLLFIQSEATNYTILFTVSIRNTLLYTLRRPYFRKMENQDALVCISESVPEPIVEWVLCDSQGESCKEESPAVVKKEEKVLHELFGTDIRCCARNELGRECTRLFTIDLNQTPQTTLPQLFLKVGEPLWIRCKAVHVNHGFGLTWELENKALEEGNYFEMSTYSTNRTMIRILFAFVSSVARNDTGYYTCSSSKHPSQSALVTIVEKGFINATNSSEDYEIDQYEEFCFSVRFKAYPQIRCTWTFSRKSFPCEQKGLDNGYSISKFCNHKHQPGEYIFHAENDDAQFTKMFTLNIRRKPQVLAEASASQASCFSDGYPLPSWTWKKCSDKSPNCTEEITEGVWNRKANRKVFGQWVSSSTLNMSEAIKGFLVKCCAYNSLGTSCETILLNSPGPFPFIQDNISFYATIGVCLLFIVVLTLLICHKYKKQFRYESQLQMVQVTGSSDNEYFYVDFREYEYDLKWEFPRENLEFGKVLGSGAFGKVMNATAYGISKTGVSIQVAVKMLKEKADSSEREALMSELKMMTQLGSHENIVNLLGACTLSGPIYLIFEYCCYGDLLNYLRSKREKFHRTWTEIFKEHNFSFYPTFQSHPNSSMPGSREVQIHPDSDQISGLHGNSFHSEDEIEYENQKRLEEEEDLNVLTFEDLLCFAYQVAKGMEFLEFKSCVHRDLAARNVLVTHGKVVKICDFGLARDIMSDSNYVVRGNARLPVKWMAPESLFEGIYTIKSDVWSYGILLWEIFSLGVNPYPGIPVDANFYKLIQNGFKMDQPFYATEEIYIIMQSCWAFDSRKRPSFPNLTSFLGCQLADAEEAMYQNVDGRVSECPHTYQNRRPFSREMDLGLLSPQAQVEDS

Compound `COc1cc2nccc(Oc3ccc4c(C(N)=O)cccc4c3)c2cc1OC` has a Cmax (Mus musculus [1]) of 890 ng/mL, a Tmax [2] of 0.25 h and an AUC(0-t) at 24 h [3] of 1500 ng·h/mL. For the same compound, the MRT [4] was 2.3 h, the Vd [5] was 5.74 L/kg and the fraction unbound [6] was 0.038. The half-life [7] was 16 h, the MRT [8] was 18 h and the fraction unbound [9] was 0.008. For the same compound, the AUC(0-t) at 24 h [10] was 1360 ng·h/mL, the clearance [11] was 13 mL/min/kg and the inhibition in vivo at 3 mg/kg (HT-29 [12]) was 51%. It also gave an inhibition in vivo at 30 mg/kg (HT-29 [13]) of 94%, a Cmax (Mus musculus [14]) of 1300 nM and an AUC at 24 h [15] of 3.9 µM·h. The fraction unbound [16] was 0.027, the half-life [17] was 6 h and the Cmax [18] was 1690 ng/mL. The Tmax [19] was 1.6 h, the solubility [20] was greater than 200 µg/mL and the Activity [21] was “Active”. For the same compound, the Activity [22] was “Active”, the Activity [23] was “Active” and the Activity [24] was “inactive”. It also gave a Stability (Liver microsomes) of 14 pmol/mg/h, an IC50 [25] of 300 nM and an IC50 (Aurora kinase A) of 5000 nM. The IC50 (HUVEC) was 2.1 nM, the IC50 [26] was 110 nM and the IC50 [27] was 0.9 nM. For the same compound, the inhibition in vivo at 6 mg/kg (Calu-6 (Homo sapiens) [28]) was 52% and the inhibition in vivo at 20 mg/kg (Calu-6 (Homo sapiens) [29]) was 85%.
